This is a sample that favours compounds with a hit; in the whole collection about 2.9% have one here.
SENP6 inh = SENP6 protease inhibition | Recombinant SENP6 catalytic domain, aminoluciferin luminescence | 330,000 compounds, 1.8% hits | Q9GZR1 | inhibition, % at 10 µM;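 active = inhibition above about 50% at the single tested dose, limit read from the data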;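 also: plate controls were DMSO wells with enzyme for no effect and DMSO wells lacking enzyme for full effect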
Target sequence (Q9GZR1 628-1112 limits assumed): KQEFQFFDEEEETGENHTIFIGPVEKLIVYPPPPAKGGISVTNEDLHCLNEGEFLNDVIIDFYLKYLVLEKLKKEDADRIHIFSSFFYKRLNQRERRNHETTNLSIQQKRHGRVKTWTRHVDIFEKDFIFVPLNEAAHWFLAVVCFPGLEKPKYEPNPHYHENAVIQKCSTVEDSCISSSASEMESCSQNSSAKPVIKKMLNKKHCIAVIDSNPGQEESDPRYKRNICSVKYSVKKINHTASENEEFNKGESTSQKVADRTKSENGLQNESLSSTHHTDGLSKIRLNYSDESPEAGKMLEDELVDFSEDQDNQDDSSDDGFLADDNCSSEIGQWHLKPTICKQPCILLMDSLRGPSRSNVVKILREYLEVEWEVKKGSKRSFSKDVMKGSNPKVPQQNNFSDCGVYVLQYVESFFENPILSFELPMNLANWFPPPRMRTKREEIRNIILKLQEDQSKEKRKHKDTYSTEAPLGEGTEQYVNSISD
SENP7 block = blocks the human protease SENP7. Q9BQF6. recombinant SENP7, Z-RLRGG-aminoluciferin luminescence, 40 min. inhibition, % at 5 µM. 330,000 compounds, 1.5% hits. AID 434973;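 active = inhibition above about 50% at the single test dose, limit read from the data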;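 also: plate controls were DMSO with enzyme for no effect and no enzyme buffer wells for full effect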
HSP90 inh = HSP90 refolding inhibition in rabbit reticulocyte lysate; luciferase refolding luminescence, 3 h; inhibition, % at 5.6 µM; 290,000 compounds, 0.91% hits; AID 1789;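 active = inhibition above the screen-wide mean plus 3 SD, computed separately per campaign, cut at about 16% in these data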;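 also: 0% = DMSO wells and 100% = 60 µM geldanamycin wells; inhibitors lower the luminescence because luciferase stays unfolded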
SENP1 FRET inh = inhibitors of human SENP1 SUMO protease catalytic domain; AID 624204; inhibition, % at 10 µM; Q9P0U3; recombinant SENP1 catalytic domain, CyPet-SUMO1-YPet FRET cleavage; 360,000 compounds, 0.21% hits;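 active = inhibition at least 30% at 10 µM, raw YFP signal under a set limit, fluorescence ratio 0.5 to 1.5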;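 also: 0% = enzyme with DMSO and 100% = no enzyme wells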
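Test system: hSENP1 catalytic domain, recombinant; Amount: 20 pM final SENP1 enzyme; Medium: Tris pH 8 buffer plus EDTA, NaCl, BME, BSA, NP40, catalase; Schedule: 50 min enzyme reaction, room temperature, light-protected; Technique: FRET fluorescence in CFP and YFP emission channels; Controls: no-enzyme wells low, DMSO-plus-enzyme wells high control.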
SENP8 block-1 = blocks the human protease SENP8 | Q96LD8 | purified SENP8, Z-RLRGG-aminoluciferin cleavage, luminescence | inhibition, % at 10 µM | 330,000 compounds, 1.2% hits | AID 2540; in the data active = inhibition above about 50%
SENP8 block-2 = SENP8 (human) protease inhibition; AID 602440; recombinant SENP8, Nedd8 substrate fluorescence; Q96LD8; 360,000 compounds, 0.64% hits; inhibition, % at 20 µM; in the data active = inhibition mostly above about 40%, no sharp cut-off; inactive = mostly below about 27%
SENP8 conf-1 = confirmation of human SENP8 protease inhibitors | shares compounds with SENP7 block | Recombinant SENP8, Z-RLRGG-aminoluciferin luminescence, 60 min | inhibition, % at 12.5 µM | 6,200 compounds, 40% hits;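 active = mean inhibition across replicates above about 50%, limit read from the data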
SENP6 conf = human SENP6 inhibition, confirmed; shares compounds with SENP7 block; recombinant SENP6, Z-RLRGG-aminoluciferin luminescence; inhibition, % at 12.5 µM; 6,200 compounds, 58% hits; AID 488915
SENP7 confirm = human SENP7 inhibition, confirmed; inhibition, % at 12.5 µM; recombinant SENP7, Z-RLRGG-aminoluciferin luminescence, 40 min; shares compounds with SENP7 block; 6,200 compounds, 69% hits; AID 488917
Casp3 select = caspase-3 inhibition (SENP selectivity assay); shares compounds with SENP7 block; AID 488918; inhibition, % at 12.5 µM; 6,200 compounds, 60% hits; purified caspase-3, Z-DEVD-aminoluciferin luminescence, 60 min;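 active = mean inhibition above about 50%, limit read from the data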;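 also: plate controls were enzyme with DMSO for no effect and wells without caspase-3 for full effect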
Luc interf = luminescence interference (SENP counter-screen). shares compounds with SENP7 block. Pre-incubated SENP8/Z-RLRGG-aminoluciferin, luciferase luminescence interference. inhibition, % at 12.5 µM. 6,200 compounds, 39% hits. AID 488919;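 active = mean inhibition above about 50% when retested at one dose, limit read from the data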;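 also: plate controls were DMSO wells with completed reaction for no effect and substrate without enzyme for full effect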
SENP8 conf-2 = confirmation of human SENP8 protease inhibitors; shares compounds with SENP8 block-2; purified SENP8, Nedd8-AMC/pro-Nedd8 cleavage fluorescence, 30 min; inhibition, % at 25 µM; 1,400 compounds, 15% hits; in the data active = inhibition mostly above about 39%, no sharp cut-off; inactive = mostly below about 34%
The depositor's hits bear a star; . = no result shown.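 The calls were made as follows, unless noted: active = mean inhibition above about 50% in the one-dose retest (limit read from the data); inactive = the rest.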

SMILES	SENP6 inh	SENP7 block	HSP90 inh	SENP1 FRET inh	SENP8 block-1	SENP8 block-2	SENP8 conf-1	SENP6 conf	SENP7 confirm	Casp3 select	Luc interf	SENP8 conf-2
C/C(=N\N=C(/N)c1nonc1N)c1ccc2c(c1)OCO2	84*	92*	5	5	82*	43*	88*	88*	100*	91*	28	15
Cc1cc(C(=O)Nc2ccc3c(c2)OCO3)no1	15	33	-1	-1	4	9	.	.	.	.	.	.
CN1CCN(C(=O)c2ccc(OCCOc3ccccc3)cc2)CC1	20	-2	1	3	7	11	.	.	.	.	.	.
CC(=O)c1sc(NC(=O)c2c(F)cccc2F)nc1-c1ccccc1	-23	-8	-3	-2	-8	-10	.	.	.	.	.	.
CC1=CSC2=NC(=O)/C(=C\c3cccn3-c3ccccc3)C(=N)N12	-11	-3	4	-15	-7	16	.	.	.	.	.	.
O=C1CN(C(=O)COc2ccc(Br)cc2)c2ccccc2N1	-7	4	2	-1	-4	12	.	.	.	.	.	.
CC(=O)OCCCNc1cc(SCc2ccco2)c2nonc2c1[N+](=O)[O-]	63*	34	1	-11	60*	50*	10	12	-5	5	-9	17
COc1ccccc1OCCNC(=O)CCC(=O)N1CCOCC1	-13	10	.	4	0	24	.	.	.	.	.	.
COc1cccc(OCC(=O)N2CCCc3ccccc32)c1	-5	-2	1	1	3	11	.	.	.	.	.	.
O=Cc1cc(Br)c(OC(=O)N2CCOCC2)c(Br)c1	-14	3	0	-1	7	22	.	.	.	.	.	.
COc1cc(C#CC#CCN2CCCCC2)ccc1O	1	8	-3	-1	-12	-3	.	.	.	.	.	.
Cc1c(Cl)cccc1N=Cc1ccc([N+](=O)[O-])s1	51*	35	0	2	55*	68*	8	17	12	0	-1	21
N#CC1=C2SCN(Cc3ccccc3)CN2C(=O)CC1c1cccs1 (stereo not given)	74*	40	1	-10	71*	69*	-26	5	-3	-5	-4	9
O=C(Nc1ccc(N2CCCCC2)cc1)c1ccc([N+](=O)[O-])o1	87*	93*	5	2	74*	38*	10	90*	100*	85*	20	17
CC(C)(C)c1ccc(C(=O)NNc2cc(N3CCCCC3)nc(N3CCCCC3)n2)cc1	86*	74*	-1	-40	17	48*	13	28	9	2	4	79*
Cc1nc(NC(=S)NC(=O)c2ccccc2)sc1C	6	16	-3	2	-20	31	.	.	.	.	.	.
COc1cc(NC(C)CCCN)c2ncccc2c1 (stereo not given)	64*	84*	.	-2	49	47*	44	69*	30	97*	1	81*
CN(C)c1cc(N/N=C\c2ccccc2)nc(N(C)C)n1	76*	71*	4	1	34	51*	61*	76*	36	-3	1	69*
COc1ccccc1N1C(C)=CC(=C(C#N)c2nc3ccccc3s2)C=C1C	61*	4	-1	-30	3	67*	16	21	17	10	7	41
